Measurements: ChEMBL document CHEMBL1126276, “Synthesis and antimalarial properties of 1-imino derivatives of 7-chloro-3-substituted-3,4-dihydro-1,9(2H,10H)-acridinediones and related structures” (J Med Chem, 1992)

Assays:
Format in all cases: functional
[1] = test system: Plasmodium berghei; test: (§1) Antimalarial activity in Plasmodium berghei infected mice (Mus musculus) after 80 mg/kg subcutaneous dose
Procedure, shortened: (§2)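 […] in mice infected with a normal drug-sensitive P. berghei strain. Compound dissolved or suspended in sesame or peanut oil, given as a single subcutaneous dose 72 h postinfection.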

[2] = test system: Plasmodium berghei; test: Antimalarial activity in Plasmodium berghei infected mice (Mus musculus) after 160 mg/kg subcutaneous dose; procedure, shortened: as §2
[3] = test system: Plasmodium berghei; test: Antimalarial activity Plasmodium berghei infected mice (Mus musculus) after 640 mg/kg subcutaneous dose; procedure, shortened: as §2
[4] = test system: Plasmodium berghei; test: Antimalarial activity in Plasmodium berghei infected mice (Mus musculus) after subcutaneous 640 mg/kg dose
Procedure, shortened: (§3)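 Normal drug-sensitive P. berghei strain in mice. Compound dissolved or suspended in sesame or peanut oil, given parenterally as a single subcutaneous dose 72 h postinfection.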

[5] = test system: Plasmodium berghei; test: Antimalarial activity in Plasmodium berghei infected mice (Mus musculus) after 320 mg/kg subcutaneous dose; procedure, shortened: as §2
[6] = test system: Plasmodium berghei; test: (§4) Antimalarial activity in Plasmodium berghei infected mice (Mus musculus) after 40 mg/kg subcutaneous dose; procedure, shortened: as §2
[7] = test system: Plasmodium berghei; test: Antimalarial activity in Plasmodium berghei infected mice (Mus musculus) after 20 mg/kg subcutaneous dose; procedure, shortened: as §2
[8] = test system: Plasmodium berghei; test: Antimalarial activity in Plasmodium berghei infected mice (Mus musculus) after subcutaneous 320 mg/kg dose; procedure, shortened: as §3
[9] = test system: Plasmodium berghei; test: Antimalarial activity in Plasmodium berghei infected mice (Mus musculus) after subcutaneous 160 mg/kg dose; procedure, shortened: as §3
[10] = test system: Plasmodium berghei; test: as §4; procedure, shortened: as §3; remark: listed apart in the source
[11] = test system: Plasmodium berghei; test: as §1; procedure, shortened: as §3; remark: listed apart in the source

Compound	Delta mean survival time [1]	Delta mean survival time [2]	Delta mean survival time [3]	No. of cured mice [4]	Delta mean survival time [5]	Delta mean survival time [6]	Delta mean survival time [7]	No. of cured mice [8]	No. of cured mice [9]	No. of cured mice [10]	No. of cured mice [11]
C/N=C1\CC(c2ccc(Cl)c(Cl)c2)Cc2c1c(=O)c1cc(Cl)ccc1n2O (configuration not stated)	3.3	6.4	10.8	3	10.7	–	–	–	–	–	–
CCN(CC)CCO/N=C1\CC(c2ccc(Cl)c(Cl)c2)Cc2c1c(=O)c1cc(Cl)ccc1n2O (configuration not stated)	0.9	2.1	8.7	–	3.7	–	–	–	–	–	–
CC(C)C1CC(=O)c2c(n(O)c3ccc(Cl)cc3c2=O)C1 (configuration not stated)	1.7	3.5	–	5	8.3	0.3	0.1	–	–	–	–
COc1ccc(C2C/C(=N\CCCN(C)C)c3c(n(O)c4ccc(Cl)cc4c3=O)C2)cc1 (configuration not stated)	0.1	0.7	8.4	3	6.5	–	–	–	–	–	–
CCN1CCCC(/N=C2\CC(c3ccc(Cl)c(Cl)c3)Cc3c2c(=O)c2cc(Cl)ccc2n3O)C1 (configuration not stated)	7.2	8.3	–	5	8.8	–	–	4	2	–	–
O=C1CC(c2cccc3ccccc23)Cc2c1c(=O)c1cc(Cl)ccc1n2O (configuration not stated)	2.3	6.9	13.7	4	5.7	–	–	2	–	–	–
O=C1CC(c2ccccn2)Cc2nc3ccc(Cl)cc3c(O)c21 (configuration not stated)	1.1	2.4	4.4	–	7.3	–	–	–	–	–	–
CN(C)CCC/N=C1\CC(c2c(Cl)cccc2Cl)Cc2c1c(=O)c1cc(Cl)ccc1n2O (configuration not stated)	4.1	9.4	–	5	7.2	1.2	–	1	1	–	–
O=C1CC(C2CCCCC2)Cc2c1c(=O)c1cc(Cl)ccc1n2O (configuration not stated)	2.5	2.9	12.7	1	6.5	–	–	–	–	–	–
O=c1c2c(n(O)c3ccc(Cl)cc13)CC(c1cccc(C(F)(F)F)c1)C/C2=N\Cc1ccc(Cl)c(Cl)c1 (configuration not stated)	4.4	8.4	–	5	11.5	–	–	2	–	–	–
COc1cc(C2C/C(=N\CCCN(C)C)c3c(n(O)c4ccc(Cl)cc4c3=O)C2)cc(OC)c1OC (configuration not stated)	–	1	4.3	–	4	–	–	–	–	–	–
CN(C)CCC/N=C1\CC(c2cccc3ccccc23)Cc2c1c(=O)c1cc(Cl)ccc1n2O (configuration not stated)	7.1	9.3	–	5	4.7	2.6	–	4	1	–	–
O=C1CC(c2ccc(F)cc2)Cc2c1c(=O)c1cc(Cl)ccc1n2O (configuration not stated)	9.8	8.8	–	5	–	19.4	5	5	4	2	4
CCN(CC)C1CCC(/N=C2\CC(c3ccc(Cl)c(Cl)c3)Cc3c2c(=O)c2cc(Cl)ccc2n3O)CC1 (configuration not stated)	7.2	–	–	5	12.1	5.6	–	3	5	–	–
CN(C)CCC/N=C1\CC(c2ccccc2)Cc2c1c(=O)c1cc(Cl)ccc1n2O (configuration not stated)	1.2	4.2	–	5	8.8	0.6	–	–	–	–	–
CN(C)CCC/N=C1\CC(c2ccc(N(C)C)cc2)Cc2c1c(=O)c1cc(Cl)ccc1n2O (configuration not stated)	0.9	6.8	–	5	7.4	–	–	3	–	–	–
O=c1c2c(n(O)c3ccc(Cl)cc13)CC(c1cccc(C(F)(F)F)c1)C/C2=N\C1CCN(Cc2ccccc2)CC1 (configuration not stated)	3.8	8.6	11.1	1	8.4	6.8	–	–	2	–	–
COc1ccc2nc3c(c(O)c2c1)C(=O)CC(c1ccc(C(F)(F)F)cc1)C3 (configuration not stated)	0.1	2.9	4.4	–	2.3	-0.3	–	–	–	–	–
O=C1CC(c2cccc(C(F)(F)F)c2)Cc2nc3ccc(Cl)cc3c(O)c21 (configuration not stated)	0.3	2.3	5.3	–	3.3	–	–	–	–	–	–
CSCCC/N=C1\CC(c2ccc(Cl)c(Cl)c2)Cc2c1c(=O)c1cc(Cl)ccc1n2O (configuration not stated)	–	1.7	3.7	1	4.1	–	–	–	–	–	–
N=C1CC(c2cccc(C(F)(F)F)c2)Cc2c1c(=O)c1cc(Cl)ccc1n2O (configuration not stated)	3.4	3.8	8.2	–	7.6	1.4	–	–	–	–	–
CCN(CC)CC/N=C1\CC(c2cc(OC)c(OC)c(OC)c2)Cc2c1c(=O)c1cc(Cl)ccc1n2O (configuration not stated)	–	1.2	6	–	5	0.8	–	–	–	–	–
CN(C)c1ccc(C2CC(=O)c3c(n(O)c4ccc(Cl)cc4c3=O)C2)cc1 (configuration not stated)	5.8	6.6	–	5	6.8	1.6	–	3	1	–	–
CN(C)CCC/N=C1\CC(c2ccc(Cl)cc2Cl)Cc2nc3c(Cl)ccc(Cl)c3c(O)c21 (configuration not stated)	0	–	–	–	0	–	1.2	–	–	–	–
CN(C)CCC/N=C1\CC(c2cccc(Br)c2)Cc2c1c(=O)c1cc(Cl)ccc1n2O (configuration not stated)	5.3	9.4	–	5	10.2	1.6	–	2	–	–	–
CN(C)CCC/N=C1\CC(c2ccc(C(F)(F)F)cc2)Cc2nc3ccc(Br)cc3c(O)c21 (configuration not stated)	–	–	25.7	2	–	9.3	6	5	5	1	5
O=C1CC(c2cccc(C(F)(F)F)c2)Cc2c1c(=O)c1cc(Cl)ccc1n2[O-].[Na+] (configuration not stated)	10	13.8	–	5	16	7.8	6.4	3	–	–	–
COc1cc(C2CC(=O)c3c(n(O)c4ccc(Cl)cc4c3=O)C2)cc(OC)c1OC (configuration not stated)	1.3	1.8	7	–	2.7	–	–	–	–	–	–
